Assays:
Punta Toro virus = experiment: Antiviral activity against Punta Toro virus infected in African green monkey Vero cells assessed as reduction of virus-induced cytopathic effect after 3 days by colorimetric formazan-based MTS assay; assay type: functional, organism-based; conditions: 72 h
Outline: (§1)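 Confluent cell monolayers were infected with 100 CCID50 of virus, and serial dilutions of compound were added at the time of infection.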

Coxsackievirus B4 [1] = experiment: Antiviral activity against Human coxsackievirus B4 infected African green monkey Vero cells assessed as reduction of virus-induced cytopathic effect after 3 days by colorimetric formazan-based MTS assay; assay type: functional, organism-based; conditions: Enterovirus B, 72 h; outline: as §1
Respirovirus muris = experiment: Antiviral activity against Sendai virus infected African green monkey Vero cells assessed as reduction of virus-induced cytopathic effect after 3 days by colorimetric formazan-based MTS assay; assay type: functional, organism-based; conditions: 72 h
[2] = Cytotoxicity against Chlorocebus aethiops (African green monkey) Vero cells assessed as change in cellular morphology; assay type: cell-based; conditions: chlorocebus sabaeus
[3] = system: Respiratory syncytial virus; experiment: Antiviral activity against Respiratory syncytial virus infected human HeLa cells assessed as reduction of virus-induced cytopathic effect after 3 days by colorimetric formazan-based MTS assay; assay type: functional, organism-based; conditions: 72 h; outline: as §1
[4] = system: Vesicular stomatitis virus; experiment: Antiviral activity against Vesicular stomatitis virus infected human HeLa cells assessed as reduction of virus-induced cytopathic effect after 3 days by colorimetric formazan-based MTS assay; assay type: functional, organism-based; conditions: 72 h; outline: as §1
Coxsackievirus B4 [5] = experiment: Antiviral activity against Human coxsackievirus B4 infected human HeLa cells assessed as reduction of virus-induced cytopathic effect after 3 days by colorimetric formazan-based MTS assay; assay type: functional, organism-based; conditions: Enterovirus B, 72 h; outline: as §1
[6] = (§2) Cytotoxicity against Homo sapiens (human) HeLa cells assessed as change in cellular morphology; assay type: cell-based; conditions: HeLa cells
Outline: (§3)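 Uninfected cells were exposed to compound in parallel with the antiviral cultures. The read-out is the minimum cytotoxic concentration that causes a microscopically detectable alteration of normal cell morphology.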

HeLa = experiment: as §2; assay type: cell-based; conditions: hela; outline: as §3
[7] = system: Vesicular stomatitis virus; experiment: Antiviral activity against Vesicular stomatitis virus infected human HEL cells assessed as reduction of virus-induced cytopathic effect after 3 days by colorimetric formazan-based MTS assay; assay type: functional, organism-based; conditions: 72 h; outline: as §1
Vaccinia virus = experiment: Antiviral activity against Vaccinia virus infected human HEL cells assessed as reduction of virus-induced cytopathic effect after 3 days by colorimetric formazan-based MTS assay; assay type: functional, organism-based; conditions: Orthopoxvirus vaccinia, 72 h; outline: as §1
Human alphaherpesvirus 2 = experiment: Antiviral activity against Human herpesvirus 2 strain G infected human HEL cells assessed as reduction of virus-induced cytopathic effect after 3 days by colorimetric formazan-based MTS assay; assay type: functional, organism-based; conditions: Human alphaherpesvirus 2, strain G, 72 h; outline: as §1
[8] = Cytotoxicity against Homo sapiens (human) HEL cells assessed as change in cellular morphology; assay type: cell-based
Felid alphaherpesvirus 1 = experiment: Antiviral activity against Felid herpesvirus 1 infected cat CRFK cells assessed as reduction of virus-induced cytopathic effect after 3 days by colorimetric formazan-based MTS assay; assay type: functional, organism-based; conditions: Felid alphaherpesvirus 1, CRFK, 72 h
Outline: (§4)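 Cells grown to confluency in 96-well plates ([…], Vero for lines 9–10) were infected with 100 CCID50 of virus, and serial compound dilutions were added at infection. Plates were incubated at 37 °C for 3 days, until complete CPE appeared in untreated virus controls.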

[9] = system: Feline infectious peritonitis virus; experiment: Antiviral activity against Feline Infectious peritonitis virus infected cat CRFK cells assessed as reduction of virus-induced cytopathic effect after 3 days by colorimetric formazan-based MTS assay; assay type: functional, organism-based; conditions: Alphacoronavirus 1, CRFK, 72 h; outline: as §1
[10] = Cytotoxicity against Felis catus (cat) CRFK cells assessed as change in cellular morphology; assay type: cell-based; conditions: CRFK cells; outline: as §3
Human alphaherpesvirus 1 = experiment: Antiviral activity against acyclovir-resistant thymidine kinase negative Human herpesvirus 1 strain KOS infected human HEL cells assessed as reduction of virus-induced cytopathic effect after 3 days by colorimetric formazan-based MTS assay; assay type: functional, organism-based; conditions: Human alphaherpesvirus 1, KOS, 72 h; outline: as §1
CCRF-CEM = experiment: Cytotoxicity against Homo sapiens (human) CEM cells assessed as growth inhibition after 72 hr by coulter counter analysis; assay type: functional, cell-based
Outline: (§5)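 Cells in growth medium were allowed to proliferate with variable compound amounts at 37 °C in a humidified CO2 atmosphere. Incubation ran 48 h for L1210, 72 h for CEM and 96 h for HeLa. Cells were then counted with a Coulter counter.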

L1210 = experiment: Cytotoxicity against Mus musculus (mouse) L1210 cells assessed as growth inhibition after 48 hr by coulter counter analysis; assay type: functional, cell-based; conditions: L1210, 48 h; outline: as §5
Influenza B virus = experiment: Antiviral activity against Influenza B virus infected in MDCK cells assessed as reduction of virus-induced cytopathic effect after 3 days by colorimetric formazan-based MTS assay; assay type: functional, organism-based; conditions: 72 h; outline: as §1
Influenza A virus H3N2 = experiment: Antiviral activity against Influenza A virus H3N2 infected MDCK cells assessed as reduction of virus-induced cytopathic effect after 3 days by colorimetric formazan-based MTS assay; assay type: functional, organism-based; conditions: 72 h; outline: as §1
Influenza A virus = experiment: Antiviral activity against Unidentified Influenza A virus (H1N1) infected MDCK cells assessed as reduction of virus-induced cytopathic effect after 3 days by colorimetric formazan-based MTS assay; assay type: functional, organism-based; conditions: 72 h; outline: as §1
[11] = (§6) Cytotoxicity against MDCK cells assessed as change in cellular morphology; assay type: cell-based, Canis lupus familiaris; conditions: dog, MDCK cells; outline: as §3
MDCK = experiment: as §6; assay type: cell-based, Canis lupus familiaris; conditions: dog, mdck; outline: as §3
[12] = Inhibition of beta lactamase assessed as increase in time taken for iodine decolorization relative to control; parameters: concentration or dose not given beside the values; conditions: concentration not given here
[13] = Inhibition of beta lactamase assessed as time for decolorization of iodine (reference value: 79.5 secs)
[14] = system: Mammalian orthoreovirus 1; experiment: Antiviral activity against Mammalian orthoreovirus 1 infected African green monkey Vero cells assessed as reduction of virus-induced cytopathic effect after 3 days by colorimetric formazan-based MTS assay; assay type: functional, organism-based; conditions: Mammalian orthoreovirus 1, Vero, 72 h; outline: as §4
Human respirovirus 3 = experiment: Antiviral activity against Human parainfluenza virus 3 infected African green monkey Vero cells assessed as reduction of virus-induced cytopathic effect after 3 days by colorimetric formazan-based MTS assay; assay type: functional, organism-based; conditions: Human respirovirus 3, Vero, 72 h; outline: as §4

With `Nc1ncnc2c1ncn2C[C@H](O)CO` [(S)-DHPA] the EC50 (Punta Toro virus) was > 250 µM, the EC50 (Coxsackievirus B4 [1]) was > 250 µM and the EC50 (Respirovirus muris) was > 250 µM. For the same molecule, the MCC [2] was > 250 µM, the EC50 [3] was > 250 µM and the EC50 [4] was > 250 µM. For the same molecule, the EC50 (Coxsackievirus B4 [5]) was > 250 µM, the MCC [6] was > 250 µM and the CC50 (HeLa) was > 250 µM.

In the case of `Nc1nc2c(ncn2COCCO)c(=O)[nH]1` [ACYCLOVIR], the EC50 [7] is reported as > 250 µM, the EC50 (Vaccinia virus) is reported as > 250 µM and the EC50 (Human alphaherpesvirus 2) is reported as 0.7 µM. The MCC [8] was > 250 µM.

In the case of `Nc1nc2c(ncn2COC(CO)CO)c(=O)[nH]1` [GANCICLOVIR], the EC50 (Felid alphaherpesvirus 1) is reported as 7.3 µM, the EC50 [9] is reported as > 100 µM and the CC50 [10] is reported as > 100 µM. For the same molecule, the EC50 (Human alphaherpesvirus 1) was ≥ 20 µM, the EC50 [7] was > 100 µM and the EC50 (Vaccinia virus) was > 100 µM. The EC50 (Human alphaherpesvirus 2) was 0.07 µM and the MCC [8] was > 100 µM.

Molecule `N[C@@H](Cc1ccc(N(CCCl)CCCl)cc1)C(=O)O` has an IC50 (CCRF-CEM) of 2.2 µM and an IC50 (L1210) of 3.2 µM.

For `O=c1[nH]c(=O)n([C@H]2C[C@H](O)[C@@H](CO)O2)cc1/C=C/Br` [BRIVUDINE], the EC50 (Human alphaherpesvirus 1) was > 250 µM, the EC50 [7] was > 250 µM and the EC50 (Vaccinia virus) was 29 µM. For the same molecule, the MCC [8] was > 250 µM.

For `CC(N)C12CC3CC(CC(C3)C1)C2` (stereo not drawn) [RIMANTADINE], the EC50 (Influenza B virus) was > 100 µM, the EC50 (Influenza A virus H3N2) was 0.08 µM and the EC50 (Influenza A virus) was 24.2 µM. For the same molecule, the MCC [11] was 500 µM and the CC50 (MDCK) was 259 µM.

With `O=C(O)[C@H]1/C(=C/CO)O[C@@H]2CC(=O)N21` the inhibition [12] was 67% and the TIME [13] was 0.0668 h.

Molecule `NC(=O)c1ncn([C@@H]2O[C@H](CO)[C@@H](O)[C@H]2O)n1` [RIBAVIRIN] has an EC50 (Influenza B virus) of 8.4 µM, an EC50 (Influenza A virus H3N2) of 6.8 µM and an EC50 (Influenza A virus) of 11.5 µM. The MCC [11] was ≥ 100 µM, the EC50 (Coxsackievirus B4 [1]) was > 250 µM and the EC50 (Respirovirus muris) was > 250 µM. The EC50 [14] was > 250 µM, the EC50 (Human respirovirus 3) was 50 µM and the MCC [2] was > 250 µM. It also gave an EC50 [3] of 4.6 µM, an EC50 [4] of 12.1 µM and an EC50 (Coxsackievirus B4 [5]) of 28.5 µM. For the same molecule, the CC50 [6] was > 250 µM and the MCC [6] was > 250 µM.

— ChEMBL document CHEMBL3045116, “Synthesis and biological evaluation of 2-(5-substituted-1-((diethylamino)methyl)-2-oxoindolin-3-ylidene)-N-substituted-hydrazinecarbothioamides” (Med Chem Res, 2013)
